In assay [1] the target is Chitin synthase 1 (Candida albicans) (UniProt P23316). As to the kind of experiment: Inhibitory activity against chitin synthetase from Candida albicans H-317. It is filed as functional. Put shortly: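 Mixed membrane fraction of C. albicans H-317 (5.17 mg protein/mL stock), trypsin-activated 10 min at 37 °C with ATP in imidazole buffer pH 6.5; trypsin inhibitor, GlcNAc and UDP-[14C]GlcNAc then added with inhibitor at 10^-3 to 10^-6 M. Aliquots taken at 5–60 min, acid/ethanol-precipitated chitin filtered and scintillation-counted; ID50 = concentration giving half of initial velocity from dose-response curves.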
Sequence of Chitin synthase 1 (Candida albicans) (P23316 whole entry, looked up): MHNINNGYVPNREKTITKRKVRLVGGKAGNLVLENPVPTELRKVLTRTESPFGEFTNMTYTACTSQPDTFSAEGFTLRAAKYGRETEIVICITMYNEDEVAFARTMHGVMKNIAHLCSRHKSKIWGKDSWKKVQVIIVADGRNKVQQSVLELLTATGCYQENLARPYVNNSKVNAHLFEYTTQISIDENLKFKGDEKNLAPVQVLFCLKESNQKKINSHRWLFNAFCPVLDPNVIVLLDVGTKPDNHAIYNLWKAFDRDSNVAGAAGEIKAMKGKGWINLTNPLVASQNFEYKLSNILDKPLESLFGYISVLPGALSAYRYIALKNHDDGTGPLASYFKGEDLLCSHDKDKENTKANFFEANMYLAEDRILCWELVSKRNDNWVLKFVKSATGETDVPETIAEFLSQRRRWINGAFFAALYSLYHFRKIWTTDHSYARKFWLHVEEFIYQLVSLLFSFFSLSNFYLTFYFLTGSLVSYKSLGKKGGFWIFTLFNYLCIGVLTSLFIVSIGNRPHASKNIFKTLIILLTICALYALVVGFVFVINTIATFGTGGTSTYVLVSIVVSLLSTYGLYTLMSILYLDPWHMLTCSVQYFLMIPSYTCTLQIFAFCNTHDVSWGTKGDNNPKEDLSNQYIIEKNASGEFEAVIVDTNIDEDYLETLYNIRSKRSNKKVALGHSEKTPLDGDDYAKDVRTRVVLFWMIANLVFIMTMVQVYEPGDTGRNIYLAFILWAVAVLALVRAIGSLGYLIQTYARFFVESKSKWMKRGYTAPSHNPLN

The subject of assay [2] is Candida albicans. As to the kind of experiment: Minimum effective concentration is the lowest concentration at which some (5%) morphologically abnormal cells were observed under microscopic examination. It is filed as functional. Particulars: read-out: MEC. The procedure, abridged: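 C. albicans H-317 (clinical isolate) grown at 37 °C in yeast nitrogen base with 0.5% isoleucine and 5.0% glucose, harvested at early log phase, washed. Twofold serial dilutions in yeast nitrogen base, 1×10^6 cells/mL per well, 48 h at 37 °C in humid chamber with slight agitation; wells examined microscopically for lowest concentration giving ~5% abnormal cells.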

Assay [3] has as its system Candida albicans. Description: (§1) Concentration at which 50% of the cells incubated, were not able to form colonies when replated. It is filed as functional. The procedure, abridged:
(§2)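 C. albicans H-317 grown at 37 °C with stirring in yeast nitrogen base with 0.5% isoleucine and 5.0% glucose, harvested at early log phase. Cells were exposed at 1×10^6 cells/mL to twofold serial drug dilutions and incubated 48 h at 37 °C in a humid chamber. Wells were plated on potato dextrose agar for 2 days at 37 °C. Viability was taken as colonies versus hemocytometer counts.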

Assay [4] concerns Candida albicans. Described as §1. It is filed as ADME, organism-based. The conditions noted are these: read-out: Viability. The procedure, abridged:
as §2

Some results are limits rather than exact numbers.

`NC(=O)NCCCC(N)C(=O)N[C@@H](C(=O)O)[C@H]1O[C@@H](n2ccc(=O)[nH]c2=O)[C@H](O)[C@@H]1O` (some centres undefined) registered an ID50 in assay [1] of 68 µM. The minimal effective concentration in the assay with Candida albicans [2] came out at 500 µM. Further, the Viability in the assay with Candida albicans [3] was greater than 8 mM.

In assay [1], `NC(=O)OCC(O)C(O)C(N)C(=O)NC(C(=O)O)[C@H]1O[C@@H](n2cc(C(=O)O)c(=O)[nH]c2=O)[C@H](O)[C@@H]1O` (some centres undefined) displayed an ID50 of 1.8 µM. In the assay with Candida albicans [2], the minimal effective concentration amounted to 2 µM. The Viability in the assay on Candida albicans [3] was 1 mM.

Molecule `NC(Cc1ccc(O)cc1)C(=O)NC(C(=O)O)[C@H]1O[C@@H](n2ccc(=O)[nH]c2=O)[C@H](O)[C@@H]1O` (some centres undefined) yielded an ID50 in assay [1] of 4.9 µM. Further, the LC50 in the assay with Candida albicans [4] is greater than 8000 µM. In the assay with Candida albicans [2], the minimal effective concentration was 8000 µM.

For `N[C@@H](Cc1c[nH]c2ccccc12)C(=O)NC(C(=O)O)[C@H]1O[C@@H](n2ccc(=O)[nH]c2=O)[C@H](O)[C@@H]1O` (some centres undefined), the ID50 in assay [1] came to 1.7 µM. In addition, the minimal effective concentration in the assay with Candida albicans [2] came out at 130 µM. In the assay with Candida albicans [3], this molecule returned a Viability greater than 8 mM.

In the case of `NC(CCc1ccccc1)C(=O)NC(C(=O)O)[C@H]1O[C@@H](n2ccc(=O)[nH]c2=O)[C@H](O)[C@@H]1O` (some centres undefined), the ID50 in assay [1] came to 3.8 µM. Besides, the minimal effective concentration in the assay with Candida albicans [2] came out at 60 µM. In the assay with Candida albicans [3], this molecule showed a Viability greater than 8 mM.

Turning to `NC(C(=O)O)[C@H]1O[C@@H](n2ccc(=O)[nH]c2=O)[C@H](O)[C@@H]1O` (some centres undefined), the ID50 in assay [1] was greater than 100 µM. Further, the minimal effective concentration in the assay on Candida albicans [2] stood at 8000 µM. The same molecule gave a Viability in the assay with Candida albicans [3] greater than 8 mM.

Turning to `NC(Cc1ccc(Oc2ccc(O)cc2)cc1)C(=O)NC(C(=O)O)[C@H]1O[C@@H](n2ccc(=O)[nH]c2=O)[C@H](O)[C@@H]1O` (some centres undefined), in assay [1], the ID50 was 16 µM. Further, the minimal effective concentration in the assay with Candida albicans [2] was found to be 2000 µM. In the assay on Candida albicans [3], this molecule yielded a Viability of 4 mM.

In assay [1], `CCCCC(N)C(=O)NC(C(=O)O)[C@H]1O[C@@H](n2ccc(=O)[nH]c2=O)[C@H](O)[C@@H]1O` (some centres undefined) came in with an ID50 of 14 µM. Moreover, the minimal effective concentration in the assay with Candida albicans [2] came out at 170 µM. In the assay with Candida albicans [3], this molecule displayed a Viability of 4 mM.

These data come from ChEMBL document CHEMBL1122379, “Design of anticandidal agents: synthesis and biological properties of analogues of polyoxin L” (J Med Chem, 1983).
